NTR1 agonist = NTR1 (human) agonism | AID 493036 | NTR1-U2OS beta-arrestin-GFP spot imaging, agonist mode | activation, % at 20 µM | hit rate 0.17% among 330,000;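 active = activation at or above 40% of the spot to cytoplasm intensity ratio, with at least 20 cells analyzed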;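 note: 0% = DMSO without peptide and 100% = 100 nM NTR1 peptide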
Target sequence (P30989 whole entry, looked up): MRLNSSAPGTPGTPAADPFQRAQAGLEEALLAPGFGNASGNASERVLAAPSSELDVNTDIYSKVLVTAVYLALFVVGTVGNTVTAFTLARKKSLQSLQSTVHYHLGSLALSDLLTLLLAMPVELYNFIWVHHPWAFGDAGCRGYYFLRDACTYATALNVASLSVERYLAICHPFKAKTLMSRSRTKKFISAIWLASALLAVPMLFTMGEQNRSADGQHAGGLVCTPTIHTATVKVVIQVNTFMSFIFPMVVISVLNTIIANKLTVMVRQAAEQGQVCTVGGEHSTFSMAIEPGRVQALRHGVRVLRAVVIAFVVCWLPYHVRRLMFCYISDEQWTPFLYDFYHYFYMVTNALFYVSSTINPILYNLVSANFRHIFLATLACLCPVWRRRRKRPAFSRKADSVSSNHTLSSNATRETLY
Beta2AR agonist = agonists of human beta-2 adrenergic receptor inducing internalization | Am2.2-beta2AR cells, FAP receptor internalization, flow cytometry | response, % (no concentration beside the values) | hit rate 0.43% among 340,000 | AID 504454;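 active = response above a set limit, near 3 SD of response in nonfluorescent compounds, cut at about 42% in these data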
Arrestin-AP2 inh = human beta-arrestin and AP2 interaction inhibition. FITC-arrestin peptide / GST-AP2 beads, flow cytometry; AP2 beta2 appendage carries R879A mutation. inhibition, % at 10 µM. hit rate 0.31% among 340,000;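 active = inhibition above a set limit, near 3 SD of compounds lacking own fluorescence, cut at about 54% in these data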;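 note: plate controls were DMSO wells for no effect and 5 µM unlabelled arrestin peptide for full effect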
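System: GST-AP2 R879A glutathione beads. Medium: PBS with 0.05% Tween 20 and 0.1% BSA. Also added: FITC-arrestin peptide, 50 nM. Incubation: 12 min plus 1 h, RT. Measured by: high-throughput flow cytometry of beads, ex 488, em 535 nm. Evaluation: percent drop in bead-associated FITC signal.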
GRK2 inh = blocks RNA aptamer binding to human GRK2; bead flow cytometry, FAM-aptamer displacement from GRK2; inhibition of aptamer binding, % at 10 µM; hit rate 0.59% among 330,000; AID 488847;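 active = inhibition of aptamer binding above 40%, roughly 3 SD of noise, on plates passing a quality check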;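 note: median bead fluorescence of bound FAM aptamer so fluorescent compounds give negative values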
Lipid droplet = modulators of hepatic lipid droplet formation. AML12 mouse hepatocytes, oleate lipid droplets, BODIPY imaging. inhibition, % at 6.5 µM. hit rate 0.4% among 240,000;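 active = lipid droplet intensity inhibited by at least 50%, with more than 500 cells counted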
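Assay system: AML12 hepatocytes (mouse); Probe or stimulus: oleic acid at 100 µM to induce lipid droplet formation; Dosing: compound at 6.5 µM only; Schedule: compound with oleate, overnight; Detection: fluorescence imaging, 20x objective, two fields per well; Measure: % inhibition of lipid droplet signal.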
TAG inh = reduces triacylglycerol accumulation in H9c2 cells | Nile Red lipid (TAG) fluorescence; cells loaded with 200 µM oleic acid | inhibition, % at 12.5 µM | hit rate 0.66% among 230,000 | AID 651582;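 active = pattern-corrected inhibition of lipid staining of at least 50% with the nuclear-stain viability signal not falling by more than 50%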;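 note: 0% = DMSO wells and 100% = triacsin C control wells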
B2AR ag CP1 = agonists of human beta-2 adrenergic receptor | shares compounds with Beta2AR agonist | Am2.2-beta2AR cells, FAP surface receptor, flow cytometry; stronger effect = lower value | percent response (surface receptor), % at 10 µM | hit rate 25% among 1,100 | AID 540358;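 active = surface receptor percent response at or below 58%, roughly 3 SD from nonfluorescent compounds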
FAP fluor counter = flagged in Am2.2 fluorescence counterscreen for beta-2AR agonists. shares compounds with Beta2AR agonist. Am2.2 cells, FAP fluorogen flow cytometry; stronger effect = lower value. calls only at 10 µM. 1,100 tested, under 10 active;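 active = percent response below a set limit in fluorescence channel 1 and below 50% in channel 8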
An asterisk follows results filed as active. Compounds with a hit are over-represented: about 2% of the library has one in this group of screens.

Screening C=CCn1c(-c2ccc(Cl)cc2)c[nH]c1=S returned NTR1 agonist -2, Arrestin-AP2 inh 21, GRK2 inh 2, TAG inh -28, B2AR ag CP1 109 and FAP fluor counter inactive.
For COc1ccc(-c2cc(C(F)(F)F)n3nc(C(=O)O)cc3n2)cc1OC the results were NTR1 agonist 6, Beta2AR agonist 52*, Arrestin-AP2 inh 20, GRK2 inh 4, TAG inh 3, B2AR ag CP1 99 and FAP fluor counter inactive.
`O=C1OC(c2ccccc2)(c2ccccc2)c2ccccc21` gave Beta2AR agonist 56*, Arrestin-AP2 inh 1, TAG inh -31, B2AR ag CP1 66 and FAP fluor counter inactive.
`C[C@@H]1CC[C@H](Cc2ccc(-n3cccc3)cc2)N1C(=O)OC(C)(C)C` gave TAG inh -9, B2AR ag CP1 97 and FAP fluor counter inactive.
COc1ccc(CCNC(=O)CCNC(=O)c2ccccc2Cl)cc1 was read as NTR1 agonist -2, Beta2AR agonist 0, Arrestin-AP2 inh 3, GRK2 inh 0 and Lipid droplet -7.
`CCN1CCc2c(sc(NC(=O)c3ccc(S(=O)(=O)N(CC)c4ccccc4)cc3)c2C(N)=O)C1` gave NTR1 agonist 9, Beta2AR agonist -210, Arrestin-AP2 inh 0, GRK2 inh 0, Lipid droplet -2 and TAG inh -17.
Screening O=C(Nc1ccccc1C(=O)O)c1cccc(N2C(=O)c3ccccc3C2=O)c1 returned NTR1 agonist 0, Beta2AR agonist -10, Arrestin-AP2 inh 5, GRK2 inh 7, Lipid droplet 3, B2AR ag CP1 79 and FAP fluor counter inactive.
Screening CCC(=O)Nc1ccc(-c2nn3c(C)nnc3s2)cc1C returned NTR1 agonist -1, Beta2AR agonist 60*, Arrestin-AP2 inh -1, GRK2 inh 2, Lipid droplet 1, B2AR ag CP1 80 and FAP fluor counter inactive.
`CN(C)CC(C(=O)c1ccccc1)c1ccccc1` (configuration not stated) gave NTR1 agonist 2, Beta2AR agonist 56*, Arrestin-AP2 inh 12, GRK2 inh 1, Lipid droplet -7, TAG inh 65*, B2AR ag CP1 82 and FAP fluor counter inactive.
`O=C(Nc1ccc(-c2cccc(F)c2)cc1)C1CCCN(Cc2ccccn2)C1` (configuration not stated) gave NTR1 agonist 4, Beta2AR agonist 0, Arrestin-AP2 inh -13, GRK2 inh 0, Lipid droplet 4, TAG inh 3, B2AR ag CP1 110 and FAP fluor counter inactive.
For N#Cc1c(N2CCCC2)nc(N)c2c(N)nc(N3CCCC3)cc12 the results were NTR1 agonist 1, Beta2AR agonist 46*, Arrestin-AP2 inh 7, GRK2 inh 24, Lipid droplet -10, TAG inh -19, B2AR ag CP1 83 and FAP fluor counter inactive.
`Cc1ccccc1C(=O)Nc1nnc(-c2ccc(F)cc2)o1` gave NTR1 agonist -2, Beta2AR agonist 2, Arrestin-AP2 inh -11, GRK2 inh 2 and TAG inh 6.
Screening Clc1ccccc1-c1ncnc2ccc(Br)cc12 returned NTR1 agonist -1, Beta2AR agonist 96*, Arrestin-AP2 inh 4, GRK2 inh 4, Lipid droplet -3, B2AR ag CP1 115 and FAP fluor counter inactive.
